Laboratory results: ChEMBL document CHEMBL4371031, “In Vitro Antiviral Activity of New Oxazoline Derivatives as Potent Poliovirus Inhibitors” (J Med Chem, 2019)
pEC50: −log10 of the molar value.

Assays:
Assay type in all cases: functional, organism-based
Conditions in all cases: Enterovirus C
Poliovirus 1 = assay: Antiviral activity against Poliovirus Sabin 1 infected in human HeLa cells assessed as reduction in virus-induced cytopathic effect after 72 hrs by crystal violet staining-based assay
Summary of the method: (§1)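 HeLa cells grown in MEM-10% FBS, seeded at 2x10^5 cells/mL in MEM-2% FBS and preincubated 24 h at 37°C, 5% CO2. Compound and virus were cross-titrated […] compound in 0.5 log10 steps (7-point curves), with duplicate wells and three replicate tests per virus. After 72 h at 37°C, cells were crystal violet stained and read at 590 nm. EC50 came from a four-parameter fit; if all virus dilutions gave >80% monolayer destruction, the value was […].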

Poliovirus 3 = assay: Antiviral activity against Poliovirus Sabin 3 infected in human HeLa cells assessed as reduction in virus-induced cytopathic effect after 72 hrs by crystal violet staining-based assay
Summary of the method: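 HeLa cells grown in MEM-10% FBS, seeded at 2x10^5 cells/mL in MEM-2% FBS and held 24 h at 37°C, 5% CO2. Compound and virus were cross-titrated together on the cells starting at 10 µM compound, in 0.5 log10 steps, duplicate wells, three replicate tests per virus. Incubated 72 h at 37°C, stained with crystal violet, A590 read. EC50 from four-parameter fit.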

Poliovirus 2 = assay: Antiviral activity against Poliovirus Sabin 2 infected in human HeLa cells assessed as reduction in virus-induced cytopathic effect after 72 hrs by crystal violet staining-based assay; summary of the method: as §1

| SMILES | pEC50 (Poliovirus 1) | pEC50 (Poliovirus 3) | pEC50 (Poliovirus 2) |
| --- | --- | --- | --- |
| Cc1ccc(C(=O)c2cccc(COc3ccc(C4=NCCO4)cc3)c2)s1 | < 5.00 | < 5.00 | < 5.00 |
| N#Cc1ccc(NC(=O)c2cc3n(n2)C(C(F)(F)F)CC(c2cccs2)N3)cc1 (stereo unspecified) | 8.00 | 6.66 | 7.59 |
| Cc1ccc(C(=O)CCCC[S+]([O-])c2ccc(C3=NCCO3)cc2)s1 (racemic) | < 5.00 | < 5.00 | < 5.00 |
| C#CC[C@@H](C(=O)N[C@H](/C=C/C(=O)OCC)C[C@@H]1CCNC1=O)n1cccc(NC(=O)c2cc(C)on2)c1=O [IMOCITRELVIR] | 6.76 | 6.86 | 6.52 |
| CCOC(=O)c1ccc(OCCC2CCN(c3ccc(C)nn3)CC2)cc1 [PIRODAVIR] | 8.35 | 8.10 | 8.30 |
| Cc1ccc(C(=O)CCCCSc2ccc(C3=N[C@H](C)CO3)cc2)s1 | 6.77 | 6.28 | 6.52 |
| Cc1ccc(C(=O)CCCCS(=O)(=O)c2ccc(C3=NCCO3)cc2)s1 | < 5.00 | < 5.00 | < 5.00 |
| Cc1ccc(C(=O)CCCC#Cc2ccc(C3=NCCO3)cc2)s1 | < 5.00 | 5.04 | 5.04 |
| Cc1ccc(C(=O)c2cccc(CSc3ccc(C4=NCCO4)cc3)c2)s1 | < 5.00 | < 5.00 | < 5.00 |
| COc1ccc(OCc2ccc(COc3c(Cl)cccc3Cl)cc2)c(Cl)c1 | 7.77 | 7.70 | 7.80 |
| Cc1ccc(C(=O)CCCCOc2ccc(C3=N[C@H](C)CO3)cc2)s1 | < 4.00 | 5.88 | 6.38 |
| Cc1ccc(C(=O)CCCCCc2ccc(C3=NCCO3)cc2)s1 | < 5.00 | 5.04 | 5.03 |
